The record followed here is PubChem BioAssay.

Assay [1] is described as follows: inhibitors of TNFa-induced NFkB p65 translocation, primary screen, imaging, HUVEC, MLSMR starter and 10KST1 sets (AID 438;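 active = inhibition above 20% together with a positive visual image hit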;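 note: compound added about 3h40 before a 20 min TNFalpha stimulation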;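 for inhibition: signal is the nuclear over cytoplasmic p65 intensity ratio per well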). The note with it: HUVEC TNFa-induced p65 nuclear translocation; cell count: measured here: nuclei count (cytotoxicity indicator), at 2.08 µM; inhibition: at 2 µM, stronger effect = higher value, 0% TNFa-plus-vehicle, 100% no-TNFa wells.
A short description of assay [2]: inhibitors of mutant huntingtin aggregation, primary screen, imaging, exon1htt(103Q)mCFP cells, high-content imaging (AID 483).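 For nuclei count: percent of the per-plate median nuclei count of sample wells.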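 Note: compound exposure lasted 3 days before fixation.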 To be noted: exon1htt(103Q)mCFP cell line, aggregate imaging, at 2 µM; inhibition of aggregation: stronger effect = higher value; nuclei count: measured here: cell count, toxicity.
Assay [3] can be described thus: inhibitors of E-selectin induction by TNFa, primary screen, imaging, HUVEC, immunofluorescence, MLSMR starter and 10KST1 sets (AID 487;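 active = visually confirmed hit in the image check and inhibition above 20%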;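 for inhibition: signal is fraction of cell area covered by stained E-selectin grains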;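 for nuclei count: 100% = median nuclei count of all wells on the same plate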). The note with it: HUVEC TNFalpha-induced E-selectin immunofluorescence imaging, at 2 µM; inhibition: stronger effect = higher value; nuclei count: measured here: cell number, toxicity.
The target of assay [4] is Voltage-gated potassium channel subunit beta-2 (Rattus norvegicus) (UniProt P62483). The assay can be described thus: KvBeta enzyme negative modulators, primary screen, biochemical, NADPH fluorescence (AID 622;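 active = fluorescence slope higher than the sample average by over 3 SD, cut at about -0.22 in these data, passing the limit was not always enough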;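 note: slope of raw intensity against log time taken from 70 to 1610 s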). The note with it: recombinant KvBeta, 4-cyanobenzaldehyde reduction, at 10 µM, stronger effect = higher value.
Assay [5] has the same target. Description: KvBeta positive modulators, primary screen, biochemical, NADPH fluorescence (AID 623;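 active = NADPH fluorescence slope more negative than the mean of all samples by about 3 SD, 99.7% confidence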;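 note: fluorescence intensity change per second fitted from 20 to 320 s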). To be noted: Recombinant KvBeta, NADPH fluorescence decrease slope, 10 min; at 10 µM; stronger effect = lower value.
The target in assay [6] is Muscarinic acetylcholine receptor M4 (Homo sapiens) (UniProt P08173). The assay can be described thus: compounds altering M4/GIRK thallium flux, either direction, primary screen, M4 allosteric agonist project, cell-based, HEK293 M4/GIRK, BTC-AM (AID 625;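 active = fluorescence slope after compound addition differing from the mean of all tested samples at 99.7% confidence, mostly higher but some lower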;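 note: thallium influx through GIRK channels coupled to M4 in HEK293 cells with BTC-AM dye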). The note with it: at 10 µM, actives lie on both sides. In outline: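 System: HEK293 cells with M4 receptor and GIRK channels | Incubation: Cells overnight at 37 °C, BTC-AM loading 1 h, reads 2 min total | Technique: Kinetic BTC-AM fluorescence sampled at 1 Hz, 10 s pre-addition baseline | Measure: Post-addition slope, 15–24 s, of baseline-normalized fluorescence | Control set: Carbachol positive, DMSO negative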

The nature of assay [7]: inhibitors of Sendai virus-induced IRF3 signaling, primary screen, TLR/RLR signaling modifier project, cell-based, Sendai virus stimulus, luciferase, 10K MLSCN set (AID 602276;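 active = inhibition at or above 50% at 10 µM; inactive = inhibition below 50%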;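 note: firefly luciferase from ISG56 promoter only with Renilla not read in this screen; 0% = Sendai virus plus DMSO and 100% = medium plus DMSO without virus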). The note with it: HEK293 RL24 IRF3 luciferase reporter, at 10 µM, stronger effect = higher value. On the technique in general: A reporter such as luciferase makes a cellular process visible.
The nature of assay [8]: inhibitors of poly I:C-induced TLR3 signaling, primary screen, cell-based, poly I:C stimulus, luciferase, 10K MLSCN set (AID 602277;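 active = inhibition of the reporter signal at or above 50%; inactive = inhibition below 50%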). The note with it: HEK293-TLR3 RL24 IRF3 luciferase reporter, at 10 µM, stronger effect = higher value.

Calls of active or inactive are those of the source.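 Rule for the calls, unless noted: active = visual image review flags a hit and inhibition of aggregation exceeds 20%; inconclusive = visual hit but inhibition at or below 20%; inactive = no hit on visual image review.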

Chain of Voltage-gated potassium channel subunit beta-2 (Rattus norvegicus) (P62483 whole entry, looked up): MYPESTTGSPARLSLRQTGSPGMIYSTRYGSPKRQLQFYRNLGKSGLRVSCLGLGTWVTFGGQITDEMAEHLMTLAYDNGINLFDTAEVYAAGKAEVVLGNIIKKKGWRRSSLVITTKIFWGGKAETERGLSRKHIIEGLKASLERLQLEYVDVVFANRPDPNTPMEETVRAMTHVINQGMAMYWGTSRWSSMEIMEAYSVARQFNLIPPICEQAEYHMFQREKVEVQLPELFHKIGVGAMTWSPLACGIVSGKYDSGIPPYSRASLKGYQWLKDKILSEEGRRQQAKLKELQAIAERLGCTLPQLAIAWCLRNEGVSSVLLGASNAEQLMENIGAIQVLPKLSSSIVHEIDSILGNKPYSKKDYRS
Chain of Muscarinic acetylcholine receptor M4 (Homo sapiens) (P08173 whole entry, looked up): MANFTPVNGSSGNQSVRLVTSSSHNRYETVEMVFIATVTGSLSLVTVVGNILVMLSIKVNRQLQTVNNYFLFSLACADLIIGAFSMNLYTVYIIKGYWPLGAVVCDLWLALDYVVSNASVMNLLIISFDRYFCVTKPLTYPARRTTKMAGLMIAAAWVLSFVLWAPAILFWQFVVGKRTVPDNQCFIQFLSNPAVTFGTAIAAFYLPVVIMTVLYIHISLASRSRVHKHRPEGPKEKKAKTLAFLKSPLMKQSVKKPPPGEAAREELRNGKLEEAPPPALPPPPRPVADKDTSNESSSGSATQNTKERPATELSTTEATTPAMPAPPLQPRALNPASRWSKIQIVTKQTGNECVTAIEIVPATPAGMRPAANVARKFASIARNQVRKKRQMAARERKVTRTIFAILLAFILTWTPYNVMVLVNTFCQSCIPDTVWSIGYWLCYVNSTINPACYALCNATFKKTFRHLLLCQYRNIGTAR

The inhibition is the change of the read-out against control, counted positive when it falls. As for `CCCCNC(=O)CN(C1CCCCC1)S(C)(=O)=O`, the cell count in assay [1] amounted to 422. For the same compound, the inhibition in assay [1] is 1.2% (inactive); in assay [3], -22.8% (inactive); in assay [7] it was 16.6% (inactive); in assay [8], 14.9% (inactive). The inhibition of aggregation in assay [2] was -3.6% (inactive). Moreover, the nuclei count came to 99.8% in assay [2] and 103% in assay [3]. Besides, the fluorescence slope in assay [4] was -0.551 (inactive); in assay [6] it was 0.0049 (inactive). Further, in assay [5], the NADPH fluorescence slope is 1.8e-07 (inactive).
`CCCn1c2c(c(O)c(C(=O)NC)c1=O)CCCC2`: in assay [1], the cell count was determined as 323. The inhibition in assay [1] was 3.4% (inactive); in assay [3], -40.9% (inactive); in assay [7] it was 26.6% (inactive); in assay [8] it was 25.6% (inactive). Also, the inhibition of aggregation in assay [2] is -3.3% (inactive). For the same compound, the nuclei count in assay [2] worked out at 101%; in assay [3], 112%. In addition, the fluorescence slope was -0.566 (inactive) in assay [4] and 0.00821 (inactive) in assay [6]. Further, the NADPH fluorescence slope in assay [5] is -6.4e-05 (inactive).
Consider `COc1ccc(CC(=O)Nc2c3c(nn2-c2cccc(Cl)c2)CS(=O)(=O)C3)cc1`, for which the cell count in assay [1] turned out to be 785. Also, the inhibition in assay [1] is -11.6% (inactive); in assay [3] it was -28.2% (inactive); in assay [7], 19.7% (inactive); in assay [8] it was 20.9% (inactive). For the same compound, in assay [2], the inhibition of aggregation was -2.4% (inactive). For the same compound, the nuclei count is 98.5% in assay [2] and 107% in assay [3]. In addition, the fluorescence slope in assay [4] was -0.529 (inactive); in assay [6], 0.00322 (inactive). In assay [5], the NADPH fluorescence slope is 1.2e-05 (inactive).
Consider `O=S(=O)(NCCc1ccncc1)c1cc(Br)ccc1F`, for which, in assay [1], the cell count is 231. Besides, the inhibition is 1.9% (inactive) in assay [1], -46.9% (inactive) in assay [3], 24.5% (inactive) in assay [7] and 16.5% (inactive) in assay [8]. Also, the inhibition of aggregation in assay [2] is -9.7% (inactive). Also, the nuclei count is 106% in assay [2] and 110% in assay [3]. Also, the fluorescence slope in assay [4] was -0.626 (inactive); in assay [6], 0.00792 (inactive). The NADPH fluorescence slope in assay [5] is -1.6e-05 (inactive).
On to `Cc1ccc(-n2c(Cc3cccn3C)nnc2SCC(=O)NCc2ccc3c(c2)OCO3)cc1`, for which the cell count in assay [1] was found to be 567. Further, the inhibition was -12.9% (inactive) in assay [1], -53.4% (inactive) in assay [3], 18.7% (inactive) in assay [7] and 26.7% (inactive) in assay [8]. In assay [2], the inhibition of aggregation is -10.3% (inactive). Also, the nuclei count stood at 103% in assay [2] and 82.3% in assay [3]. The fluorescence slope in assay [4] is -0.419 (inactive); in assay [6], 0.00714 (inactive). In addition, the NADPH fluorescence slope in assay [5] was 2.3e-05 (inactive).
With `COc1cc(OC)cc(C(=O)NCc2n[nH]c(=S)n2-c2ccccc2OC)c1`, the cell count in assay [1] was 385. The inhibition is 0% (inactive) in assay [1], -29.2% (inactive) in assay [3], 7.57% (inactive) in assay [7] and 6.78% (inactive) in assay [8]. For the same compound, the inhibition of aggregation in assay [2] is -6.2% (inactive). Besides, the nuclei count in assay [2] worked out at 112%; in assay [3], 83%. Moreover, the fluorescence slope in assay [4] is -0.329 (inactive); in assay [6], 0.00633 (inactive). Moreover, in assay [5], the NADPH fluorescence slope was -6.5e-05 (inactive).
In the case of `CCOC(=O)c1sc(NC(=O)CNC(=O)Cn2cnc3sc(C)c(C)c3c2=O)nc1C`, the cell count in assay [1] was determined as 260. In addition, the inhibition in assay [1] is 12.2% (inactive); in assay [3], -61.8% (inactive); in assay [7] it was 16.7% (inactive); in assay [8], 24.7% (inactive). The inhibition of aggregation in assay [2] is -12.7% (inactive). Further, the nuclei count in assay [2] stood at 112%; in assay [3], 109%. Further, the fluorescence slope was -0.565 (inactive) in assay [4] and 0.00606 (inactive) in assay [6]. Moreover, the NADPH fluorescence slope in assay [5] was -1.6e-06 (inactive).
Take `O=C(OCC(=O)N1CCCC1)c1cncc(Br)c1`: the cell count in assay [1] stood at 682. The inhibition was 16.5% (inactive) in assay [1], 35.3% (inactive) in assay [3], 11.4% (inactive) in assay [7] and 0.097% (inactive) in assay [8]. Besides, the inhibition of aggregation in assay [2] is 23.5% (inactive). For the same compound, the nuclei count was determined as 83% in assay [2] and 102% in assay [3]. The fluorescence slope in assay [4] was -0.207 (inactive); in assay [6] it was 0.00528 (inactive). Besides, the NADPH fluorescence slope in assay [5] is -2.4e-05 (inactive).
Consider `CCOc1ccccc1NC(=O)C1CCCN1C(=O)OCc1ccccc1` (centres undefined), for which the cell count in assay [1] turned out to be 438. Moreover, the inhibition in assay [1] was 6% (inactive); in assay [3], -406% (inactive); in assay [7], 4.99% (inactive); in assay [8], 7.18% (inactive). Moreover, the inhibition of aggregation in assay [2] is -8.5% (inactive). In addition, the nuclei count in assay [2] came to 103%; in assay [3], 152%. In addition, the fluorescence slope is -0.544 (inactive) in assay [4] and 0.0063 (inactive) in assay [6]. For the same compound, the NADPH fluorescence slope in assay [5] was -4.2e-05 (inactive).
As for `Cc1nn(Cc2ccccc2)c(C)c1NC(=O)CCC(=O)O`, the cell count in assay [1] came out at 667. The inhibition is 23.6% (active) in assay [1], 17.9% (inactive) in assay [3], -5.04% (inactive) in assay [7] and -12.9% (inactive) in assay [8]. The inhibition of aggregation in assay [2] was -6.6% (inactive). Also, the nuclei count in assay [2] was determined as 112%; in assay [3], 105%. In addition, the fluorescence slope was -0.49 (inactive) in assay [4] and 0.00488 (inactive) in assay [6]. In assay [5], the NADPH fluorescence slope was 1.1e-05 (inactive).
On to `CC1CCCC(NC(=O)CSc2ncccc2C(=O)O)C1C` (centres undefined), for which the cell count in assay [1] amounted to 660. The inhibition in assay [1] is -10% (inactive); in assay [3], -55.4% (inactive); in assay [7] it was 13.9% (inactive); in assay [8], 24.3% (inactive). Besides, in assay [2], the inhibition of aggregation is 7.4% (inactive). For the same compound, the nuclei count came to 117% in assay [2] and 112% in assay [3]. Besides, the fluorescence slope in assay [4] is -0.566 (inactive); in assay [6], 0.00597 (inactive). For the same compound, the NADPH fluorescence slope in assay [5] is -8.3e-06 (inactive).
`COc1ccc(C(=O)OC(COc2ccccc2)Cn2ccnc2)cc1` (centres undefined): the cell count in assay [1] worked out at 348. Besides, the inhibition in assay [1] was -7.4% (inactive); in assay [3] it was 13.4% (inactive); in assay [7], -15.3% (inactive); in assay [8] it was -24.8% (inactive). Further, the inhibition of aggregation in assay [2] was -15.3% (inactive). For the same compound, the nuclei count in assay [2] was found to be 98%; in assay [3] it was 118%. Moreover, the fluorescence slope in assay [4] is -0.291 (inactive); in assay [6], 0.00691 (inactive). Also, the NADPH fluorescence slope in assay [5] is 6.7e-06 (inactive).
On to `CCOC(=O)c1cc2sccc2n1CC(=O)Nc1ccc2c(c1)OCCO2`, for which the cell count in assay [1] is 513. In addition, the inhibition in assay [1] was -14.9% (inactive); in assay [3], 12.2% (inactive); in assay [7], -5.94% (inactive); in assay [8] it was -4.31% (inactive). The inhibition of aggregation in assay [2] is -25.9% (inactive). Further, the nuclei count in assay [2] was 108%; in assay [3] it was 117%. The fluorescence slope in assay [4] is -0.61 (inactive); in assay [6] it was 0.00667 (inactive). Further, in assay [5], the NADPH fluorescence slope is 4.2e-06 (inactive).
Turning to `COc1ccc(CC(NC(C)=O)C(=O)NC2CCN(c3nc(C)cc(C)c3C#N)CC2)c(OC)c1` (centres undefined), in assay [1], the cell count was determined as 750. Further, the inhibition was -7.4% (inactive) in assay [1], -32.4% (inactive) in assay [3], -9.6% (inactive) in assay [7] and -9.61% (inactive) in assay [8]. In assay [2], the inhibition of aggregation was -12.3% (inactive). The nuclei count in assay [2] came out at 121%; in assay [3], 112%. Also, the figures for the fluorescence slope in assay [4] and in assay [6] were -0.341 (inactive) and 0.00702 (inactive), respectively. Also, the NADPH fluorescence slope in assay [5] was -1.7e-05 (inactive).
